The values below come from ChEMBL document CHEMBL1828568, “Novel imaging agents for β-amyloid plaque based on the N-benzoylindole core” (Bioorg Med Chem Lett, 2011).

Activity calls are given as the source filed them. No cut-off for these calls is given here.

For assay [1], the species on record is Mus musculus. Nature of the assay: Binding affinity to beta-amyloid plaque in APP/PS1 transgenic mouse C57 brain after 20 mins by autoradiography. In kind it is tissue-based. The following applies: tested as the 125I-labelled form. Put shortly:
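In vitro autoradiography of brain sections from AD model mice (C57, APP/PS1), labeled with the 125I-iodinated tracer.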

Assay [2] is filed under the species Mus musculus. Description: Binding affinity to beta-amyloid plaque in APP/PS1 transgenic mouse C57 brain after 20 mins by fluorescent staining with thioflavin-S. In kind it is tissue-based. The following applies: tested as the 125I-labelled form.
Assay [3] is described as follows: Displacement of [125I]TZDM from amyloid beta (1 to 40) aggregates after 2 hrs by gamma counting. Put shortly:
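Competition binding against [125I]TZDM as radiolabeled standard, using Aβ1–40 aggregates; run in triplicate, results as mean ± SD.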
(In general: In a radioligand displacement assay an active substance lowers the binding of a labelled ligand.)

A word on the Ki: it is a dissociation constant, usually derived from enzyme kinetics or from competition with a known ligand. Read a high Ki as lower affinity.

Take `O=C(/C=C/c1ccccc1)n1ccc2cc(I)ccc21`: the result in the assay listed under Mus musculus [1] and in the assay filed under Mus musculus [2] was Active. The same molecule displayed a Ki in assay [3] of 8.4 nM.
